Bioassay records: PubChem, Broad Institute
Rows were chosen to be rich in hits. Some 3.5% of all compounds tested hit in one or more screens of this group.
HIV Env fusion – blocks HIV Env-driven cell-cell fusion; HeLa-JRFL Env/CEM21 cell fusion, luciferase; inhibition, % at 12.3 µM; actives 1.1% (n = 360,000);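 active means mean replicate inhibition score of at least 50 and every replicate individually at or above 50; inconclusive means only one of the two criteria met; inactive means mean below 50 and not all replicates reaching 50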;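 further: 0% = plate neutral controls and 100% = maraviroc near 300 nM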
Wnt act – activators of Wnt/beta-catenin signaling; AID 743398; actives 1.2% (n = 300,000); activation, % at 9.35 µM; Wnt/beta-catenin reporter cell assay, activator, plate reader; in the data active means activation above about 30%, passing the limit was not always enough; inconclusive means no clear call, values can overlap the other calls;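 further: 0% = neutral control wells and 100% = positive control wells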
Cneo AK release – causes C. neoformans cell lysis | adenylate kinase release luminescence, 4 h; normalised: neutral wells 0, clomiphene wells 100 | lysis activity, % at 15 µM | AID 651654 | actives 0.2% (n = 360,000);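 active means mean lysis activity across replicates of at least 80%, whatever share of replicates individually reach that level; inactive means mean lysis activity below 80%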
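Signal: Adenylate kinase release luminescence | Assay system: Log-phase Cryptococcus neoformans yeast cells | Input: Cells at 5 × 10^6 per mL | Buffer or medium: Fresh YPD growth medium | Compound: Single dose | Schedule: Static 4 h at 37 °C with compound, 1 h detection | Controls: Clomiphene | Read-out: Luminescence rise reflecting yeast cell lysis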
ERAP1 inh – ERAP1 (human) enzyme inhibition | Q9NZ08 | recombinant ERAP1, Leu-AMC fluorescence, 60 min | inhibition, % at 10.7 µM | actives 0.15% (n = 340,000) | AID 652197;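 active means mean replicate inhibition of at least 30%, or all replicates individually reaching that 30% level; inactive means mean below 30% and not every replicate reaching it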;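 further: 0% = neutral control wells and 100% = L-leucinethiol positive control wells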
Target sequence (Q9NZ08 whole entry, looked up): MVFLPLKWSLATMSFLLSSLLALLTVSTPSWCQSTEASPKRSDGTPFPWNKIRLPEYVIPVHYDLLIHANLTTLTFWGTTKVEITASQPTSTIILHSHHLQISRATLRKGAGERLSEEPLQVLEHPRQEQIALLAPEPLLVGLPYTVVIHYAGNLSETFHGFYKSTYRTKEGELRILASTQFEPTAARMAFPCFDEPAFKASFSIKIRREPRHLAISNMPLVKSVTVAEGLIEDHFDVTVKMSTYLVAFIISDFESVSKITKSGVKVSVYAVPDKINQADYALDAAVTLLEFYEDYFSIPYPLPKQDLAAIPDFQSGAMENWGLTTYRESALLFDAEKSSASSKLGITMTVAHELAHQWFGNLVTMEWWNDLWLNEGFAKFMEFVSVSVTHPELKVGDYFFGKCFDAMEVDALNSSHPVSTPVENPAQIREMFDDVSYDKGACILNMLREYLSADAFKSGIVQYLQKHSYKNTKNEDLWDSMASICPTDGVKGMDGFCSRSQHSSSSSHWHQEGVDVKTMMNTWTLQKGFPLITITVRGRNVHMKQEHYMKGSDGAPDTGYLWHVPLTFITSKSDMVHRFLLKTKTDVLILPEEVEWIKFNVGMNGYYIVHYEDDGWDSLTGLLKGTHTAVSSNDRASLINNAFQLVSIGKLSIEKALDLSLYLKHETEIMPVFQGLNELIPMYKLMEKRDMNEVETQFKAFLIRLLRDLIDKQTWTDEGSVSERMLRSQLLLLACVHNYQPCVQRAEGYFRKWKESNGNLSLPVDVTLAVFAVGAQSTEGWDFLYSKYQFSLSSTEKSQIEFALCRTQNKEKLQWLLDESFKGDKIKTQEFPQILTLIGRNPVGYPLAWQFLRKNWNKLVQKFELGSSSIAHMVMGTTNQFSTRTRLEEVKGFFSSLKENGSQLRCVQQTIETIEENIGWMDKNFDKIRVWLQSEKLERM
esBAF inh – inhibitors of esBAF chromatin remodeling in mouse ES cells | actives 2% (n = 350,000) | reporter increase, % at 12.5 µM | Bmi1-luciferase knock-in reporter, 24 h; 100% = twice the neutral-well signal; in the data active means activation above about 40%; inconclusive means no clear call, values can overlap the other calls;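 further: 0% = median of the plate's neutral control wells and 100% = double that signal; a rise in the Bmi1 reporter signal indicates esBAF inhibition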
MITF TRPM1 HTS – MITF TRPM1 promoter activation in melanoma cells; SK-MEL-5 TRPM1-promoter luciferase, 24 h; % of positive control, neutral wells = 0; activation, % at 12.5 µM; actives 0.75% (n = 300,000); AID 588334;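 active means mean activation of at least 80% with every replicate also reaching 80%; inconclusive means mean reaches 80% but some replicate falls short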;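 further: 0% = neutral control wells and 100% = parthenolide positive control wells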
* = called active by the depositor; i = inactive; u = inconclusive; x = no result given; [ ] = dose if it differs, or a comment.

SMILES | HIV Env fusion | Wnt act | Cneo AK release | ERAP1 inh | esBAF inh | MITF TRPM1 HTS
O=S(=O)(c1ccccc1)N1C[C@@H]2[C@H](c3ccccc31)[C@@H](CO)N2Cc1ccc(F)cc1 | x | x | -5 | 0 | -1 | x
CC(C)n1c(=O)[nH][nH]c1=S | 25 | 6 | -1 | 85* | x | x
COCCn1c(C(C)C)nc2oc3ccccc3c(=O)c2c1=O | -100 | 0 | 0 | x | -3 | 5
O=C(C[n+]1cccc(Br)c1)c1ccccc1 | -10 | 2 | 3 | 1 | -3 | -8
Cc1cc(NC(=O)COC(=O)c2cccc(S(=O)(=O)N3CCOCC3)c2)no1 | -1 | -3 | 0 | x | 1 | x
CN(C)c1ccc(C#Cc2ccc3cc(CCO)oc(=O)c3c2)cc1 | x | x | 1 | x | 32 | 128*
COc1ccc(/C(N)=C/C(=O)C(C)(C)C)cc1 | x | x | x | x | 58* | 55
C(=N\N(c1ccccc1)c1ccccc1)/c1ccc2c(c1)OCO2 | 16 | -7 | x | x | x | -6
CNC[C@@H]1Oc2ccc(NC(=O)CCCN(C)C)cc2C(=O)N([C@H](C)CO)C[C@H]1C | -2[16.7 µM] | x | -1 | -1 | -1 | x
Cc1ccc(C(=O)N/N=C\c2ccc3c(c2)OCO3)cn1 | -11 | 4 | -10 | 3 | 11 | 4
CCc1ccc(Nc2ncc3c(n2)CC(C)(C)CC3=O)cc1 | -52 | 57* | x | 0 | x | 102*
CC(C)C(=O)Nc1nc(-c2ccc(S(=O)(=O)N3CCOCC3)cc2)cs1 | 21 | -4 | 1 | 2 | 2 | 3
C[C@H](CO)N1C[C@H](C)[C@@H](CN(C)Cc2ccccc2)Oc2ccc(NC(=O)C3CC3)cc2CC1=O | 1[16.7 µM] | x | -4 | 0 | 2 | x
C[C@@H]1CN([C@@H](C)CO)C(=O)Cc2cc(NC(=O)Cc3ccccc3)ccc2O[C@H]1CN(C)Cc1ccc(Oc2ccccc2)cc1 | 16[16.7 µM] | x | 35 | 2 | 2 | x
O=C(Nc1cccc(-c2cn3c(n2)SCC3)c1)c1ccc2ccccc2n1 | -56 | 41* | -2 | -3 | 60* | 63
CC(C)(O)C#Cc1ccc(C(=O)Nc2ccc3c(c2)OCO3)s1 | -66 | 31* | 1 | 7 | 63* | 47
O=C(C[C@@H]1C[C@@H]2c3cc(NC(=O)C4CCOCC4)ccc3O[C@@H]2[C@H](CO)O1)NCCc1ccccc1 | 63*[16.7 µM] | x | 5 | 1 | -7 | x
COCCNC(=O)Cn1c(=O)n(Cc2ccc(C(=O)NCc3ccco3)cc2)c(=O)c2ccccc21 | -68 | x | 0 | x | x | 5
COc1ccc(-c2noc(CCC(=O)Nc3cccnc3)n2)cc1OC | x | 0 | -2 | x | -5 | 15
COCC1CCN(Cc2cn(Cc3ccccc3)nc2-c2cc3ccccc3o2)CC1 | 14 | 0 | x | 1 | x | 12
Cc1noc(C)c1S(=O)(=O)Nc1ccc2c(c1)C(=O)N([C@@H](C)CO)C[C@H](C)[C@@H](CN(C)S(=O)(=O)c1cccs1)OCCCC[C@@H](C)O2 | -17[16.7 µM] | x | 1 | x | -1 | x
Cn1ccsc1=NC(=O)c1ccc(Cl)c([N+](=O)[O-])c1 | 0 | 11 | 2 | -2 | 83* | 56
N#C[C@@H]1[C@H](c2ccc(C3=CCCC3)cc2)[C@@H](CO)N1c1nc(-c2ccccc2)cs1 | 18[16.7 µM] | x | x | 1 | x | x
C[C@@H]1CN([C@@H](C)CO)C(=O)c2cc(NC(=O)Cc3ccccc3)ccc2O[C@H]1CN(C)C | x | x | -2 | -3 | -1 | x
COc1cccc(/C=C2\CCc3ccccc3C2=O)c1 | -5 | 35* | -4 | 2 | 42 | 66
SMILES | HIV Env fusion | Wnt act | Cneo AK release | ERAP1 inh | esBAF inh | MITF TRPM1 HTS
C[C@H](CO)N1C[C@H](C)[C@@H](CN(C)C)Oc2cc(-c3cccnc3)ccc2S1(=O)=O | 20[16.7 µM] | x | 2 | -3 | -5 | x
O=C(Cc1nc2ccccc2[nH]1)c1ccc(Br)cc1 | -24 | 17 | x | x | x | 91*
NC(=O)c1cc2c3ccccc3ccn2c1-c1ccccc1 | i | u | -7 | -4 | 49* | -22
Cc1noc(C)c1S(=O)(=O)Nc1ccc2c(c1)CC(=O)N([C@H](C)CO)C[C@H](C)[C@H](CN(C)S(=O)(=O)c1cccs1)O2 | 45[16.7 µM] | x | 115* | 2 | -10 | x
N#CCCN(C(=O)CN1CCN(S(=O)(=O)c2ccc(Cl)s2)CC1)c1ccc(F)cc1 | 62* | 1 | -2 | 4 | 8 | 13
Cc1cc(C)c2cc(C(=O)Nc3ccccc3)[nH]c2c1 | -65 | 25 | -4 | -4 | 60* | 74
Cc1cc(C)n(CCC(=O)N/N=C/c2ccc(Br)c([N+](=O)[O-])c2)n1 | -3 | 36* | 1 | 0 | 3 | -6
O=C(CCc1ccccc1)NCC(=O)N/N=C/c1ccc2c(c1)OCO2 | 1 | 15 | x | 8 | x | 15
Cc1ccc(NC(=O)[C@@H]2CCCN2S(=O)(=O)c2ccccc2F)cc1S(=O)(=O)N1CCOCC1 | 28 | x | x | x | 1 | -2
Cc1cc(Cl)ccc1OCCCC(=O)N1CCCCC1 | x | x | -3 | x | 60* | 100*
CC(C)CC#Cc1cnc2c(c1)C(=O)N([C@@H](C)CO)C[C@@H](C)[C@H](CN(C)C(=O)c1cnccn1)O2 | 8[16.7 µM] | x | 2 | 0 | 0 | x
CC(Cn1cncn1)NC(=O)c1cc(COc2cccc(C(F)(F)F)c2)on1 (stereo unspecified) | 8 | 1 | 8 | 4 | 12 | -8
C[C@@H]1CN([C@H](C)CO)C(=O)c2cc(NS(=O)(=O)c3cccs3)ccc2O[C@@H]1CN(C)Cc1ccc(Oc2ccccc2)cc1 | x | x | 33 | 2 | -2 | x
O=C(NCC(c1ccco1)N1CCCC1)c1cc(=O)[nH]c2ccccc12 (stereo unspecified) | 6 | 58* | x | -7 | 0 | -12
COc1ccc2sc(NCc3ccccc3)nc2c1 | -114 | 33* | -1 | 0 | 99* | 111*
CN(C)c1ccnc(N(Cc2ccccc2)Cc2ccccc2)c1C#N | x | x | -4 | x | 74* | 47
OC(c1ccc(F)cc1)c1ncc(-c2ccc3ccccc3c2)[nH]1 (stereo unspecified) | -57 | 2 | 6 | 7 | 76* | x
COc1ccc(-n2nnnc2-c2cccc(OC)c2)cc1 | 56* | -9 | -15 | x | -7 | -21
Cc1ccc(Cn2c(SCC(=O)NCC3CCCO3)nc3ccsc3c2=O)cc1 (stereo unspecified) | 13 | -1 | x | -3 | x | 2
Cc1ccc2nc(-c3ccc(NC(=O)C(C)N4C(=O)c5ccccc5C4=O)cc3)sc2c1 (stereo unspecified) | -19 | x | -4 | x | x | 58
COc1cccc(-c2cnc3c(c2)C(=O)N([C@@H](C)CO)C[C@H](C)[C@@H](CN(C)Cc2ccncc2)O3)c1 | 5[16.7 µM] | x | 4 | -2 | 0 | x
CN(C(=O)c1ccco1)c1nnc(-c2ccc(F)cc2)s1 | -80 | 7 | -3 | -1 | 58* | 100*
Cc1ccc(NC(=O)/C=C/c2ccc3c(c2)OCO3)nc1 | -64 | 30* | x | 4 | x | u
C/C(=N/OCc1ccc(Br)cc1)c1ccccn1 | -131 | 18 | x | -3 | 6 | 117*
C[C@H](CO)N1C[C@H](C)[C@H](CN(C)Cc2ccc(C(F)(F)F)cc2)OCCCC[C@H](C)Oc2ccc(NC(=O)Nc3ccc(C(F)(F)F)cc3)cc2C1=O | 66*[16.7 µM] | x | 8 | x | -2 | x
